Source: ChEMBL document CHEMBL5247578, “Effective synthesis of benzimidazoles-imidazo[1,2-a]pyrazine conjugates: A comparative study of mono-and bis-benzimidazoles for antitumor activity” (Eur J Med Chem, 2019)

What was measured:
[1] = test system: Calf thymus DNA; experiment: Binding affinity to calf thymus DNA assessed as quenching constant at temperature of 298 K by fluorescence spectroscopic method; assay type: nucleic-acid assay; settings: Bos taurus
[2] = test system: Calf thymus DNA; experiment: Binding affinity to calf thymus DNA assessed as intercalation by measuring hypochromic shift at 20 uM by UV-vis spectrophotometric method relative to control; assay type: nucleic-acid assay; settings: Bos taurus
[3] = test system: 786-0; experiment: Antiproliferative activity against human 786-0 cells assessed as cell growth at 0.00000001 M incubated for 48 hrs by SRB assay relative to control; assay type: functional; settings: dose 10 nM, read-out: Activity
Outline: (§1)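 NCI-60 five-dose screen over 10^-4–10^-8 M (10-fold dilutions). Cells grown in RPMI 1640 with 5% FBS and 2 mM L-glutamine, seeded at 5,000–40,000 cells/well and preincubated 24 h. Drug from DMSO stock, 48 h at 37 °C, 5% CO2. Adherent cells TCA-fixed and stained with 0.4% SRB; A515 read. Percent growth = (Ti−Tz)/(C−Tz)×100, or (Ti−Tz)/Tz×100 when Ti<Tz.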

[4] = test system: OVCAR-3; experiment: Antiproliferative activity against human OVCAR-3 cells assessed as cell growth at 0.00000001 M incubated for 48 hrs by SRB assay relative to control; assay type: functional; settings: dose 10 nM, read-out: Activity
[5] = test system: IGROV-1; experiment: Antiproliferative activity against human IGROV-1 cells assessed as cell growth at 0.00000001 M incubated for 48 hrs by SRB assay relative to control; assay type: functional; settings: dose 10 nM, read-out: Activity
[6] = test system: NCI-H460; experiment: Antiproliferative activity against human NCI-H460 cells assessed as cell growth at 0.00000001 M incubated for 48 hrs by SRB assay relative to control; assay type: functional; settings: dose 10 nM, read-out: Activity
[7] = test system: HCC 2998; experiment: Antiproliferative activity against human HCC 2998 cells assessed as cell growth at 0.00000001 M incubated for 48 hrs by SRB assay relative to control; assay type: functional; settings: dose 10 nM, read-out: Activity
Outline: (§2)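 NCI-60 five-dose screen (10^-4 to 10^-8 M). Cells grown in RPMI 1640 with 5% FBS and 2 mM L-glutamine, plated at 5,000-40,000 cells/well and preincubated 24 h. Drug given from DMSO stock, then 48 h at 37 °C, 5% CO2. For adherent lines, cells fixed with cold TCA, SRB-stained and read at 515 nm. Percent growth taken against time-zero and untreated control.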

[8] = test system: LOX IMVI; experiment: Antiproliferative activity against human LOX IMVI cells assessed as cell growth at 0.00000001 M incubated for 48 hrs by SRB assay relative to control; assay type: functional; settings: dose 10 nM, read-out: Activity
[9] = test system: NCI-H322M; experiment: Antiproliferative activity against human NCI-H322M cells assessed as cell growth inhibition by measuring lethal concentration incubated for 48 hrs by sulforhodamine B assay; assay type: functional; settings: read-out: LC50 (the source's name)
[10] = test system: EKVX; experiment: Antiproliferative activity against human EKVX cells assessed as cell growth inhibition by measuring lethal concentration incubated for 48 hrs by sulforhodamine B assay; assay type: functional; settings: read-out: LC50 (the source's name)
[11] = test system: Hs-578T; experiment: Growth inhibition against human Hs-578T cells incubated for 48 hrs by sulforhodamine B assay; assay type: functional
[12] = test system: SN12C; experiment: Growth inhibition against human SN12C cells incubated for 48 hrs by sulforhodamine B assay; assay type: functional
[13] = test system: ACHN; experiment: Growth inhibition against human ACHN cells incubated for 48 hrs by sulforhodamine B assay; assay type: functional
[14] = test system: 786-0; experiment: Growth inhibition against human 786-0 cells incubated for 48 hrs by sulforhodamine B assay; assay type: functional
[15] = test system: SNB-19; experiment: Growth inhibition against human SNB-19 cells incubated for 48 hrs by sulforhodamine B assay; assay type: functional
[16] = test system: SF-539; experiment: Growth inhibition against human SF-539 cells incubated for 48 hrs by sulforhodamine B assay; assay type: functional
[17] = test system: SF-268; experiment: Growth inhibition against human SF-268 cells incubated for 48 hrs by sulforhodamine B assay; assay type: functional
[18] = test system: KM12; experiment: Growth inhibition against human KM12 cells incubated for 48 hrs by sulforhodamine B assay; assay type: functional
[19] = test system: HOP-92; experiment: Antiproliferative activity against human HOP-92 cells assessed as cell growth at 0.0000001 M incubated for 48 hrs by SRB assay relative to control; assay type: functional; settings: dose 100 nM, read-out: Activity; outline: as §2
[20] = test system: HCC 2998; experiment: Antiproliferative activity against human HCC 2998 cells assessed as cell growth at 0.0000001 M incubated for 48 hrs by SRB assay relative to control; assay type: functional; settings: dose 100 nM, read-out: Activity; outline: as §2
[21] = test system: SF-268; experiment: Antiproliferative activity against human SF-268 cells assessed as cell growth at 0.0000001 M incubated for 48 hrs by SRB assay relative to control; assay type: functional; settings: dose 100 nM, read-out: Activity
[22] = test system: LOX IMVI; experiment: Antiproliferative activity against human LOX IMVI cells assessed as cell growth at 0.0000001 M incubated for 48 hrs by SRB assay relative to control; assay type: functional; settings: dose 100 nM, read-out: Activity
[23] = test system: A498; experiment: Antiproliferative activity against human A498 cells assessed as cell growth at 0.0000001 M incubated for 48 hrs by SRB assay relative to control; assay type: functional; settings: dose 100 nM, read-out: Activity; outline: as §1
[24] = test system: HOP-92; experiment: Antiproliferative activity against human HOP-92 cells assessed as cell growth at 0.000001 M incubated for 48 hrs by SRB assay relative to control; assay type: functional; settings: read-out: Activity; outline: as §2
[25] = test system: NCI-H460; experiment: Antiproliferative activity against human NCI-H460 cells assessed as cell growth at 0.000001 M incubated for 48 hrs by SRB assay relative to control; assay type: functional; settings: read-out: Activity
[26] = test system: HCC 2998; experiment: Antiproliferative activity against human HCC 2998 cells assessed as cell growth at 0.000001 M incubated for 48 hrs by SRB assay relative to control; assay type: functional; settings: read-out: Activity; outline: as §2
[27] = test system: OVCAR-8; experiment: Antiproliferative activity against human OVCAR-8 cells assessed as cell growth at 0.000001 M incubated for 48 hrs by SRB assay relative to control; assay type: functional; settings: read-out: Activity
[28] = test system: SK-OV-3; experiment: Antiproliferative activity against human SK-OV-3 cells assessed as cell growth at 0.000001 M incubated for 48 hrs by SRB assay relative to control; assay type: functional; settings: read-out: Activity
[29] = test system: 786-0; experiment: Antiproliferative activity against human 786-0 cells assessed as cell growth at 0.000001 M incubated for 48 hrs by SRB assay relative to control; assay type: functional; settings: read-out: Activity; outline: as §1
[30] = test system: CCRF-CEM; experiment: Antiproliferative activity against human CCRF-CEM cells assessed as cell growth at 0.00001 M incubated for 48 hrs by SRB assay relative to control; assay type: functional; settings: read-out: Activity; outline: as §1
[31] = test system: SK-MEL-2; experiment: Antiproliferative activity against human SK-MEL-2 cells assessed as cell growth at 0.00001 M incubated for 48 hrs by SRB assay relative to control; assay type: functional; settings: read-out: Activity
[32] = test system: OVCAR-4; experiment: Antiproliferative activity against human OVCAR-4 cells assessed as cell growth at 0.00001 M incubated for 48 hrs by SRB assay relative to control; assay type: functional; settings: read-out: Activity
[33] = test system: DU-145; experiment: Antiproliferative activity against human DU-145 cells assessed as cell growth at 0.00001 M incubated for 48 hrs by SRB assay relative to control; assay type: functional; settings: read-out: Activity; outline: as §2
[34] = test system: NCI-H226; experiment: Antiproliferative activity against human NCI-H226 cells assessed as cell growth at 0.0001 M incubated for 48 hrs by SRB assay relative to control; assay type: functional; settings: read-out: Activity
[35] = test system: SNB-19; experiment: Antiproliferative activity against human SNB-19 cells assessed as cell growth at 0.0001 M incubated for 48 hrs by SRB assay relative to control; assay type: functional; settings: read-out: Activity
[36] = test system: MCF7; experiment: Antiproliferative activity against human MCF7 cells assessed as cell growth at 0.0001 M incubated for 48 hrs by SRB assay relative to control; assay type: functional; settings: read-out: Activity

With `c1ccc(Cn2cnc3ccc(-c4nc(-c5ccc6c(c5)ncn6C5CCCCC5)cn5ccnc45)cc32)cc1` the Kq [1] was 1.19 10^12/M/s, the Activity [2] was 15.3% and the growth at 0.01 µM [3] was 86%. The growth at 0.01 µM [4] was 101%, the growth at 0.01 µM [5] was 97% and the growth at 0.01 µM [6] was 103%. For the same compound, the growth at 0.01 µM [7] was 94%, the growth at 0.01 µM [8] was 98% and the CC50 [9] was greater than 100000 nM. The CC50 [10] was greater than 100000 nM, the GI50 [11] was 2710 nM and the GI50 [12] was 2270 nM. For the same compound, the GI50 [13] was 3080 nM, the GI50 [14] was 799 nM and the GI50 [15] was 4540 nM. It also gave a GI50 [16] of 1060 nM, a GI50 [17] of 2480 nM and a GI50 [18] of 2090 nM. The growth at 0.1 µM [19] was 98%, the growth at 0.1 µM [20] was 98% and the growth at 0.1 µM [21] was 94%. For the same compound, the growth at 0.1 µM [22] was 94%, the growth at 0.1 µM [23] was 101% and the growth at 1 µM [24] was 65%. It also gave a growth at 1 µM [25] of 96%, a growth at 1 µM [26] of 105% and a growth at 1 µM [27] of 102%. It also gave a growth at 1 µM [28] of 100%, a growth at 1 µM [29] of 46% and a growth at 10 µM [30] of 8%. For the same compound, the growth at 10 µM [31] was -41%, the growth at 10 µM [32] was 1% and the growth at 10 µM [33] was 4%. For the same compound, the growth at 100 µM [34] was 36%, the growth at 100 µM [35] was 32% and the growth at 100 µM [36] was 8%.

In the case of `COc1ccc(-c2cn3ccnc3c(-c3ccc4ncn(C5CCCCC5)c4c3)n2)cc1`, the Kq [1] is reported as 4.65 10^12/M/s, the Activity [2] is reported as 20.8% and the growth at 0.01 µM [3] is reported as 87%. It also gave a growth at 0.01 µM [4] of 100%, a growth at 0.01 µM [5] of 96% and a growth at 0.01 µM [6] of 104%. It also gave a growth at 0.01 µM [7] of 97%, a growth at 0.01 µM [8] of 95% and a CC50 [9] greater than 100000 nM. For the same compound, the CC50 [10] was greater than 100000 nM, the GI50 [11] was 1160 nM and the GI50 [12] was 2110 nM. The GI50 [13] was 692 nM, the GI50 [14] was 527 nM and the GI50 [15] was 836 nM. It also gave a GI50 [16] of 569 nM, a GI50 [17] of 2380 nM and a GI50 [18] of 1350 nM. For the same compound, the growth at 0.1 µM [19] was 94%, the growth at 0.1 µM [20] was 94% and the growth at 0.1 µM [21] was 92%. For the same compound, the growth at 0.1 µM [22] was 92%, the growth at 0.1 µM [23] was 92% and the growth at 1 µM [24] was 54%. It also gave a growth at 1 µM [25] of 35%, a growth at 1 µM [26] of 86% and a growth at 1 µM [27] of 92%. It also gave a growth at 1 µM [28] of 34%, a growth at 1 µM [29] of 34% and a growth at 10 µM [30] of 16%. It also gave a growth at 10 µM [31] of 21%, a growth at 10 µM [32] of 35% and a growth at 10 µM [33] of 14%. For the same compound, the growth at 100 µM [34] was 39%, the growth at 100 µM [35] was 15% and the growth at 100 µM [36] was 24%.
